Assay results: ChEMBL document CHEMBL2384906, “Biological activity, design, synthesis and structure activity relationship of some novel derivatives of curcumin containing sulfonamides” (Eur J Med Chem, 2013)
In brackets after ≈: the same amount, converted by molar mass. Activity calls are given as the source filed them. The calls are words filed in the database; no cut-off is given here.

Key:
[1] = test system: HepG2; assay: Cytotoxicity against human HepG2 cells after 24 hrs by MTT assay; assay type: functional, cell-based
Method in brief: (§1)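 The MTT assay seeded 5 × 10⁴ cells per well and grew them 24 h in RPMI 1640 with compound at 2.5–200 µM. Medium without cells was the blank and adriamycin the positive control. MTT was added for 4 h at 37 °C, formazan was solubilised, and absorbance was read at 570 nm. IC50 is the concentration that cuts viability 50% against untreated cells.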

[2] = test system: Escherichia coli; assay: Antimicrobial activity against Escherichia coli ATCC 35218 after 24 hrs by broth micro serial dilution method; assay type: functional; settings: ATCC 35218, 24 h
Method in brief: (§2)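 This was broth microdilution in autoclaved Mueller-Hinton broth. 150 µL of compound per well was serially diluted […], and 50 µL of test organism was added. Plates were incubated 24 h at 37 °C and optical density was read.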

[3] = test system: Pseudomonas aeruginosa; assay: Antimicrobial activity against Pseudomonas aeruginosa ATCC 15499 after 24 hrs by broth micro serial dilution method; assay type: functional; settings: ATCC 15499, 24 h; method in brief: as §2
[4] = test system: Trichoderma viride; assay: Antifungal activity against Trichoderma viride MTCC 1107 assessed as zone of inhibition at 80 uM after 48 hrs by disc diffusion method; assay type: functional; settings: MTCC 1107, 48 h, read-out: IZ
Method in brief: (§3)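 Spores from 4-day potato dextrose agar cultures, suspended in sterile water at 1.5 × 10⁵ CFU/mL. 0.2 mL was spread on potato dextrose agar. 5 mm filter-paper discs soaked with test compound were laid on the lawn. Incubation was 48 h at 28 °C, then the inhibition zone was measured in mm. Fluconazole was the positive control and acetone the negative control.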

[5] = test system: Staphylococcus aureus; assay: Antimicrobial activity against Staphylococcus aureus ATCC 11632 assessed as diameter of inhibition zone at 20 uM after 24 hrs by Kirby -Baur disc diffusion method; assay type: functional; settings: ATCC 11632, 24 h, read-out: DIZ
Method in brief: (§4)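 Kirby-Bauer disc diffusion was used. Acetone stocks (160 µM) were serially doubled down to 80, 40 and 20 µM. 4 µL of each went onto 5 mm sterile paper discs, which were dried 30 min at 50 °C. Inoculum was 1.5 × 10⁸ CFU/mL diluted to 3 × 10² CFU/mL, and 50 µL was spread on Mueller-Hinton agar. After 24 h at 37 °C the inhibition-zone diameter was measured. Ciprofloxacin served as positive control.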

[6] = test system: Curvularia lunata; assay: Antifungal activity against Curvularia lunata MTCC 581 assessed as zone of inhibition at 80 uM after 48 hrs by disc diffusion method; assay type: functional; settings: MTCC 581, 48 h, read-out: IZ; method in brief: as §3
[7] = test system: Pseudomonas aeruginosa; assay: Antimicrobial activity against Pseudomonas aeruginosa ATCC 15499 assessed as diameter of inhibition zone at 20 uM after 24 hrs by Kirby -Baur disc diffusion method; assay type: functional; method in brief: as §4
[8] = test system: Aspergillus niger; assay: Antifungal activity against Aspergillus niger MTCC 1108 assessed as zone of inhibition at 20 uM after 48 hrs by disc diffusion method; assay type: functional; method in brief: as §3
[9] = test system: Curvularia lunata; assay: Antifungal activity against Curvularia lunata MTCC 581 assessed as zone of inhibition at 40 uM after 48 hrs by disc diffusion method; assay type: functional; settings: MTCC 581, 48 h, read-out: IZ; method in brief: as §3
[10] = test system: Salmonella typhi; assay: Antimicrobial activity against Salmonella typhi ATCC 23564 assessed as diameter of inhibition zone at 20 uM after 24 hrs by Kirby -Baur disc diffusion method; assay type: functional, Salmonella enterica subsp. enterica serovar Typhi; settings: Salmonella enterica, ATCC 23564, 24 h; read-out: DIZ
[11] = test system: Bacillus cereus; assay: Antimicrobial activity against Bacillus cereus MTCC 7350 assessed as diameter of inhibition zone at 20 uM after 24 hrs by Kirby -Baur disc diffusion method; assay type: functional; method in brief: as §4
[12] = test system: Trichoderma viride; assay: Antifungal activity against Trichoderma viride MTCC 1107 after 48 hrs; assay type: functional; settings: MTCC 1107, 48 h
[13] = test system: Pseudomonas aeruginosa; assay: Antimicrobial activity against Pseudomonas aeruginosa ATCC 15499 assessed as diameter of inhibition zone at 40 uM after 24 hrs by Kirby -Baur disc diffusion method; assay type: functional; method in brief: as §4
[14] = test system: Bacillus cereus; assay: Antimicrobial activity against Bacillus cereus MTCC 7350 after 24 hrs by broth micro serial dilution method; assay type: functional; settings: MTCC 7350, 24 h; method in brief: as §2
[15] = test system: Aspergillus flavus; assay: Antifungal activity against Aspergillus flavus MTCC 1021 assessed as zone of inhibition at 80 uM after 48 hrs by disc diffusion method; assay type: functional; method in brief: as §3
[16] = test system: Staphylococcus aureus; assay: Antimicrobial activity against Staphylococcus aureus ATCC 11632 after 24 hrs by broth micro serial dilution method; assay type: functional; settings: ATCC 11632, 24 h; method in brief: as §2
[17] = test system: Pseudomonas aeruginosa; assay: Antimicrobial activity against Pseudomonas aeruginosa ATCC 15499 assessed as diameter of inhibition zone at 80 uM after 24 hrs by Kirby -Baur disc diffusion method; assay type: functional; settings: ATCC 15499, 24 h, read-out: DIZ; method in brief: as §4
[18] = test system: Salmonella typhi; assay: Antimicrobial activity against Salmonella typhi ATCC 23564 assessed as diameter of inhibition zone at 80 uM after 24 hrs by Kirby -Baur disc diffusion method; assay type: functional, Salmonella enterica subsp. enterica serovar Typhi; settings: Salmonella enterica, ATCC 23564, 24 h; read-out: DIZ
[19] = test system: Aspergillus niger; assay: Antifungal activity against Aspergillus niger MTCC 1108 assessed as zone of inhibition at 40 uM after 48 hrs by disc diffusion method; assay type: functional; settings: MTCC 1108, 48 h, read-out: IZ; method in brief: as §3
[20] = test system: Aspergillus flavus; assay: Antifungal activity against Aspergillus flavus MTCC 1021 after 48 hrs; assay type: functional
[21] = test system: Trichoderma viride; assay: Antifungal activity against Trichoderma viride MTCC 1107 assessed as zone of inhibition at 40 uM after 48 hrs by disc diffusion method; assay type: functional; settings: MTCC 1107, 48 h, read-out: IZ; method in brief: as §3
[22] = test system: QG-56; assay: Cytotoxicity against human QG56 cells after 24 hrs by MTT assay; assay type: functional, cell-based; method in brief: as §1
[23] = test system: HCT-116; assay: Cytotoxicity against human HCT116 cells after 24 hrs by MTT assay; assay type: functional, cell-based; method in brief: as §1
[24] = test system: Curvularia lunata; assay: Antifungal activity against Curvularia lunata MTCC 581 assessed as zone of inhibition at 20 uM after 48 hrs by disc diffusion method; assay type: functional; method in brief: as §3
[25] = test system: Staphylococcus aureus; assay: Antimicrobial activity against Staphylococcus aureus ATCC 11632 assessed as diameter of inhibition zone at 40 uM after 24 hrs by Kirby -Baur disc diffusion method; assay type: functional; settings: ATCC 11632, 24 h, read-out: DIZ; method in brief: as §4
[26] = test system: Trichoderma viride; assay: Antifungal activity against Trichoderma viride MTCC 1107 assessed as zone of inhibition at 20 uM after 48 hrs by disc diffusion method; assay type: functional; method in brief: as §3
[27] = test system: Aspergillus niger; assay: Antifungal activity against Aspergillus niger MTCC 1108 after 48 hrs; assay type: functional; settings: MTCC 1108, 48 h
[28] = test system: Bacillus cereus; assay: Antimicrobial activity against Bacillus cereus MTCC 7350 assessed as diameter of inhibition zone at 80 uM after 24 hrs by Kirby -Baur disc diffusion method; assay type: functional; settings: MTCC 7350, 24 h, read-out: DIZ; method in brief: as §4
[29] = test system: Salmonella typhi; assay: Antimicrobial activity against Salmonella typhi ATCC 23564 assessed as diameter of inhibition zone at 40 uM after 24 hrs by Kirby -Baur disc diffusion method; assay type: functional, Salmonella enterica subsp. enterica serovar Typhi; settings: Salmonella enterica, ATCC 23564, 24 h; read-out: DIZ
[30] = test system: Escherichia coli; assay: Antimicrobial activity against Escherichia coli ATCC 35218 assessed as diameter of inhibition zone at 80 uM after 24 hrs by Kirby -Baur disc diffusion method; assay type: functional; settings: ATCC 35218, 24 h, read-out: DIZ; method in brief: as §4
[31] = test system: Aspergillus niger; assay: Antifungal activity against Aspergillus niger MTCC 1108 assessed as zone of inhibition at 80 uM after 48 hrs by disc diffusion method; assay type: functional; settings: MTCC 1108, 48 h, read-out: IZ; method in brief: as §3
[32] = test system: HeLa; assay: Cytotoxicity against human HeLa cells after 24 hrs by MTT assay; assay type: functional, cell-based; method in brief: as §1
[33] = test system: Bacillus cereus; assay: Antimicrobial activity against Bacillus cereus MTCC 7350 assessed as diameter of inhibition zone at 40 uM after 24 hrs by Kirby -Baur disc diffusion method; assay type: functional; method in brief: as §4
[34] = test system: Escherichia coli; assay: Antimicrobial activity against Escherichia coli ATCC 35218 assessed as diameter of inhibition zone at 20 uM after 24 hrs by Kirby -Baur disc diffusion method; assay type: functional; settings: ATCC 35218, 24 h, read-out: DIZ; method in brief: as §4
[35] = test system: Mus musculus; assay: Antiinflammatory activity in mouse assessed as inhibition of carrageenan-induced increase in paw volume at 200 mg/kg administered 1 hr prior to carrageenan challenge measured after 3 hrs relative to control; assay type: functional
Method in brief: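 Mice were fasted 2 h and placed in groups of five. Controls received saline i.p. Phenylbutazone was given at 100 mg/kg i.p., curcumin at 200 mg/kg i.p., and derivatives at 200 mg/kg. After 1 h, 0.1 mL of 1% carrageenan in saline was injected subplantar into the right hind paw. Paw volume was followed by plethysmometer for 3 h, and % inhibition was calculated as (Vc − Vt)/Vc × 100.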

[36] = test system: Curvularia lunata; assay: Antifungal activity against Curvularia lunata MTCC 581 after 48 hrs; assay type: functional; settings: MTCC 581, 48 h
[37] = test system: Staphylococcus aureus; assay: Antimicrobial activity against Staphylococcus aureus ATCC 11632 assessed as diameter of inhibition zone at 80 uM after 24 hrs by Kirby -Baur disc diffusion method; assay type: functional; settings: ATCC 11632, 24 h, read-out: DIZ; method in brief: as §4
[38] = test system: Salmonella typhi; assay: Antimicrobial activity against Salmonella typhi ATCC 23564 after 24 hrs by broth micro serial dilution method; assay type: functional, Salmonella enterica subsp. enterica serovar Typhi; settings: Salmonella enterica, ATCC 23564, 24 h
[39] = test system: Escherichia coli; assay: Antimicrobial activity against Escherichia coli ATCC 35218 assessed as diameter of inhibition zone at 40 uM after 24 hrs by Kirby -Baur disc diffusion method; assay type: functional; settings: ATCC 35218, 24 h, read-out: DIZ; method in brief: as §4

Compound: COc1cc(/C=C/C(O)=C/C(/C=C/c2ccc(O)c(OC)c2)=N/c2ccc(S(N)(=O)=O)cc2)ccc1O
- IC50 [1]: 50 µM
- MIC [2]: 40 µM (≈ 20.9 µg/mL)
- MIC [3]: > 80 µM
- zone of inhibition at 80 µM [4]: 11 mm
- zone of inhibition at 20 µM [5]: 10 mm
- zone of inhibition at 80 µM [6]: 12 mm
- diameter of the inhibition zone (DIZ) [7]: inactive
- inhibition zone (IZ) [8]: inactive
- zone of inhibition at 40 µM [9]: 9 mm
- zone of inhibition at 20 µM [10]: 9 mm
- diameter of the inhibition zone (DIZ) [11]: inactive
- MIC [12]: 80 µM (≈ 41.8 µg/mL)
- diameter of the inhibition zone (DIZ) [13]: inactive
- MIC [14]: > 80 µM
- inhibition zone (IZ) [15]: inactive
- MIC [16]: 40 µM (≈ 20.9 µg/mL)
- zone of inhibition at 80 µM [17]: 11 mm
- zone of inhibition at 80 µM [18]: 13 mm
- zone of inhibition at 40 µM [19]: 9 mm
- MIC [20]: inactive
- zone of inhibition at 40 µM [21]: 10 mm
- IC50 [22]: 100 µM
- IC50 [23]: 50 µM
- inhibition zone (IZ) [24]: inactive
- zone of inhibition at 40 µM [25]: 13 mm
- inhibition zone (IZ) [26]: inactive
- MIC [27]: 40 µM (≈ 20.9 µg/mL)
- zone of inhibition at 80 µM [28]: 9 mm
- zone of inhibition at 40 µM [29]: 11 mm
- zone of inhibition at 80 µM [30]: 15 mm
- zone of inhibition at 80 µM [31]: 11 mm
- IC50 [32]: 100 µM
- diameter of the inhibition zone (DIZ) [33]: inactive
- zone of inhibition at 20 µM [34]: 12 mm
- inhibition in vivo at 200 mg/kg [35]: 29%
- MIC [36]: 80 µM (≈ 41.8 µg/mL)
- zone of inhibition at 80 µM [37]: 14 mm
- MIC [38]: 40 µM (≈ 20.9 µg/mL)
- zone of inhibition at 40 µM [39]: 13 mm
